The source made the active and inactive calls. The calls are words filed in the database; no cut-off is given here.

The IC50 is the midpoint of a concentration-inhibition curve.

Assay [1] relates to U-937. The assay can be described thus: Cytotoxicity against human U937 cells assessed as reduction in cell viability incubated for 72 hrs by alamar blue assay. The format is functional, cell-based. The settings on record: U-937, 72 h. The method, boiled down: (§1)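 Suspension cells (2200/well, 384-well) were added directly onto compound in media with no attachment period. Compounds spanned 31.6 nM–200 μM in triplicate, with 72 h exposure at 37 °C, 5% CO2. Alamar Blue was added for the last 3 h and fluorescence read (ex 560/em 590 nm). IC50 came from ≥3 independent experiments.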
On the technique in general: The colour change of resazurin is a common sign of viable cells or microbes.

Assay [2] deals with HeLa. The assay can be described thus: Cytotoxicity against human HeLa cells assessed as reduction in cell viability incubated for 72 hrs in presence of doxorubicin by alamar blue assay. The format is functional. Put shortly: (§2)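 Same combination format as the 6TP study, with the cytotoxic partner (doxorubicin, etoposide or paclitaxel) combined with test compound. Cells were at 4000/well (adherent) in 100 μL, 1% DMSO, for 72 h at 37 °C, 5% CO2, with Alamar Blue viability read-out. Combination index was derived by the Chou–Talalay protocol and reported as a median.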

Assay [3] relates to HCT-116. The assay can be described thus: Cytotoxicity against human HCT116 cells assessed as reduction in cell viability incubated for 72 hrs in presence of 6TP by alamar blue assay. The assay is classed as functional, cell-based. Put shortly: (§3)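 Combination assay in 96-well plates with 100 μL final volume and 1% DMSO. Two test-compound concentrations were crossed with five 6TP concentrations, then cells were added (4000/well adherent, 7000/well suspension). Plates ran 72 h at 37 °C, 5% CO2, with Alamar Blue viability read-out and ≥3 independent experiments. Combination index was calculated by the Chou–Talalay method.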

Assay [4] relates to HCT-116. Put plainly: Cytotoxicity against human HCT116 cells assessed as reduction in cell viability incubated for 72 hrs in presence of etoposide by alamar blue assay. The assay is classed as functional, cell-based. The method, boiled down: as §2
Assay [5] relates to HeLa. Put plainly: Cytotoxicity against human HeLa cells assessed as reduction in cell viability incubated for 72 hrs by alamar blue assay. The assay is classed as functional, cell-based. Put shortly:
(§4)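 Adherent cells were seeded at 1500 cells/well in 384-well plates and allowed 2–3 h to attach. Compounds in DMSO, diluted in media over 31.6 nM–200 μM, were tested in triplicate for 72 h continuous exposure at 37 °C, 5% CO2. Alamar Blue was added for the final 3 h and fluorescence read (ex 560/em 590 nm). IC50 was fitted from ≥3 independent experiments.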

Assay [6] has as its system A549. Put plainly: Cytotoxicity against human A549 cells assessed as reduction in cell viability incubated for 72 hrs by alamar blue assay. The assay is classed as functional, cell-based. The following applies: A549, 72 h. The method, boiled down: as §4
Assay [7] deals with HCT-116. Put plainly: Cytotoxicity against human HCT116 cells assessed as reduction in cell viability incubated for 72 hrs in presence of paclitaxel by alamar blue assay. The format is functional, cell-based. Put shortly:
as §2

Assay [8] concerns HCT-116. Put plainly: Cytotoxicity against human HCT116 cells assessed as reduction in cell viability incubated for 72 hrs by alamar blue assay. The assay is classed as functional, cell-based. The following applies: HCT-116, 72 h. Put shortly:
as §4

Assay [9] relates to MIA PaCa-2. Put plainly: Cytotoxicity against human MIAPaCa2 cells assessed as reduction in cell viability incubated for 72 hrs by alamar blue assay. The format is functional, cell-based. The following applies: MIA PaCa-2, 72 h. The method, boiled down:
as §4

Assay [10] relates to REH. Put plainly: Cytotoxicity against human REH cells assessed as reduction in cell viability incubated for 72 hrs by alamar blue assay. The format is functional, cell-based. Put shortly:
as §1

Assay [11] has as its system U-937. The assay can be described thus: Cytotoxicity against human U937 cells assessed as reduction in cell viability incubated for 72 hrs in presence of 6TP by alamar blue assay. The format is functional. The method, boiled down: as §3

Take `COc1cc(OC)c(C(=O)/C=C/c2ccccc2)c(OC)c1Cc1ccccc1O`: the half-inhibitory concentration (IC50) in [1] was 4.2 µM; in assay [5] it was 2700 nM; in assay [6] it was 9.3 µM; in [8] it was 18.6 µM; in assay [9], 4.1 µM; in [10], over 20 µM. Further, the CI in assay [2] was 0.12. Besides, the outcome in assay [3], in assay [4] and in assay [7] was inactive.

Turning to `COc1cc(OC)c(C(=O)CCc2ccccc2)c(OC)c1Cc1ccccc1O`, the 50% inhibitory concentration (IC50) in [1] is over 20 µM; in assay [5] it was over 20000 nM; in assay [6], over 20 µM; in [8] it was over 20 µM; in assay [9] it was over 20 µM; in assay [10], over 20 µM. In addition, the results for the CI in [2] and in [11] were 0.11 and 0.22, respectively.

For the origin of these results see ChEMBL document CHEMBL4334424, “The winding road of the uvaretin class of natural products: from total synthesis to bioactive agent discovery” (Medchemcomm, 2019).
